Measurements as given in ChEMBL document CHEMBL4257580, “Tanshinone-IIA-Based Analogues of Imidazole Alkaloid Act as Potent Inhibitors To Block Breast Cancer Invasion and Metastasis in Vivo” (J Med Chem, 2018).
The source made the active and inactive calls. The calls are words filed in the database; no cut-off is given here.

How the values were obtained:
[1] = system: HepG2; test: Antiproliferative activity against human HepG2 cells after 72 hrs by MTT assay; assay type: functional, cell-based; conditions: HepG2, 72 h
How it was run: (§1)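 A549, HeLa, HepG2 and normal liver L02 cells kept in DMEM with 10% FBS at 37 °C under 5% CO2. Plated at 5×10^3 cells/well for 24 h, then treated with graded concentrations for 72 h. Viability measured by MTT reduction (5 h), formazan dissolved in DMSO and read at 570 nm. Three repeats.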

[2] = system: HeLa; test: Antiproliferative activity against human HeLa cells after 72 hrs by MTT assay; assay type: functional, cell-based; how it was run: as §1
[3] = system: MDA-MB-231; test: Antimigratory activity in human MDA-MB-231 cells at 3 uM up to 72 hrs by wound healing assay relative to control; assay type: functional
How it was run: (§2)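 Scratch assay: 1×10^5 cells/well grown to more than 80% confluence and wounded with a pipette tip. Cells then incubated with 0, 3 or 6 μM in serum-free DMEM for 72 h. The same field was imaged repeatedly over 3 days. Migration rate is wound filling, averaged over 10 fields; three independent experiments, mean ± SD.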

[4] = system: MDA-MB-231; test: Antimigratory activity in human MDA-MB-231 cells up to 72 hrs by wound healing assay; assay type: functional, cell-based; how it was run: as §2
[5] = system: MDA-MB-231; test: Antiangiogenesis activity in human MDA-MB-231 cells xenografted in fil1:EGFP transgenic zebrafish sub-intestinal vessels assessed as inhibition of cell invasion at 5 uM measured every 24 hrs for 96 hrs by fluorescence microscopy; assay type: functional, cell-based
How it was run: (§3)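 Tg(fli1:EGFP) embryos at 48 hpf injected with 10–50 nL of DiI-labelled cells (~10^7 cells/mL in serum-free DMEM) into the perivitelline space near the subintestinal vessels. Ten embryos per well kept in 2 mL aquaculture water with 0 or 5 μM for 96 h. Imaged every 24 h by fluorescence microscopy; tumour area and trunk/tail fluorescence quantified, n=10/group, three experiments.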

[6] = system: MDA-MB-231; test: Antitumor activity in human MDA-MB-231 cells xenografted in fil1:EGFP transgenic zebrafish sub-intestinal vessels assessed as reduction in tumor area at 5 uM measured every 24 hrs for 96 hrs by fluorescence microscopy; assay type: functional, cell-based; how it was run: as §3
[7] = system: MDA-MB-231; test: Antimetastasis activity in human MDA-MB-231 cells assessed reduction in FAK protein expression at 5 to 15 uM after 72 hrs by Western blot analysis; assay type: functional, cell-based
How it was run: (§4)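 Cells treated with 0, 5, 10 or 15 μM for 72 h. Lysates quantified by BCA, equal protein resolved on 10% tricine SDS-PAGE and transferred to nitrocellulose. Membranes blocked in 5% milk/TBST, then primary antibodies 1:1000 overnight at 4 °C and HRP secondary 1:2000 for 1 h at room temperature. Three independent experiments.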

[8] = system: MDA-MB-231; test: Antimetastasis activity in human MDA-MB-231 cells assessed upregulation of GSKbeta protein expression at 5 to 15 uM after 72 hrs by Western blot analysis; assay type: functional, cell-based; how it was run: as §4
[9] = system: MDA-MB-231; test: Cell cycle arrest in human MDA-MB-231 cells assessed as accumulation at S phase at 5 uM after 72 hrs by propidium iodide staining based flow cytometry (reference value: 42.60%); assay type: functional
[10] = system: MDA-MB-231; test: Cell cycle arrest in human MDA-MB-231 cells assessed as accumulation at G1 phase at 10 uM after 72 hrs by propidium iodide staining based flow cytometry (reference value: 49.40%); assay type: functional
[11] = system: MDA-MB-231; test: Cell cycle arrest in human MDA-MB-231 cells assessed as accumulation at G2 phase at 10 uM after 72 hrs by propidium iodide staining based flow cytometry (reference value: 8%); assay type: functional
[12] = system: MDA-MB-231; test: Cell cycle arrest in human MDA-MB-231 cells assessed as accumulation at G2 phase at 15 uM after 72 hrs by propidium iodide staining based flow cytometry (reference value: 8%); assay type: functional
[13] = system: MDA-MB-231; test: Induction of apoptosis in human MDA-MB-231 cells assessed as late apoptotic cells at 10 uM after 72 hrs by annexin-V/propidium iodide double staining based flow cytometry (reference value: 0.12%); assay type: functional
[14] = system: MDA-MB-231; test: Induction of apoptosis in human MDA-MB-231 cells assessed as early apoptotic cells at 15 uM after 72 hrs by annexin-V/propidium iodide double staining based flow cytometry (reference value: 0.02%); assay type: functional
[15] = system: MDA-MB-231; test: Cell cycle arrest in human MDA-MB-231 cells assessed as up-regulation of p21 expression at 5 to 15 uM after 72 hrs by Western blot analysis; assay type: functional, cell-based; how it was run: as §4
[16] = system: MDA-MB-231; test: Cell cycle arrest in human MDA-MB-231 cells assessed as downregulation of cyclin A expression at 5 to 15 uM after 72 hrs by Western blot analysis; assay type: functional, cell-based; how it was run: as §4
[17] = system: MDA-MB-231; test: Induction of apoptosis in human MDA-MB-231 cells assessed as up-regulation cleaved caspase3 expression at 5 to 15 uM after 72 hrs by Western blot analysis; assay type: functional, cell-based; how it was run: as §4
[18] = system: MDA-MB-231; test: Induction of apoptosis in human MDA-MB-231 cells assessed as up-regulation of PARP expression at 5 to 15 uM after 72 hrs by Western blot analysis; assay type: functional, cell-based; how it was run: as §4
[19] = system: MDA-MB-231; test: Induction of DNA damage in human MDA-MB-231 cells assessed as up-regulation of gammaH2AX expression at 2 to 15 uM by Western blot analysis; assay type: functional, cell-based
[20] = system: MDA-MB-231; test: Antimetastasis activity in human MDA-MB-231 cells assessed reduction in stress fibers by measuring F-actin protein expression at 5 to 10 uM after 24 hrs by immunofluorescence based assay

## Cc1coc2c3ccc4c(c3c3[nH]c(-c5ccc(O)cc5)nc3c12)CCCC4(C)C
[1]
  IC50: 21.2 µM
[2]
  IC50: 39.8 µM
[3]
  Activity: <50%
[4]
  Activity: Dose-dependent effect
[5]
  Activity: Active
[6]
  Activity: Active
[7]
  Activity: Active
[8]
  Activity: Active
[9]
  Activity: 46.41%
[10]
  Activity: 35.49%
[11]
  Activity: 13.01%
[12]
  Activity: 10.12%
[13]
  Activity: 0.35%
[14]
  Activity: 6.73%
[15]
  Activity: Active
[16]
  Activity: Active
[17]
  Activity: Active
[18]
  Activity: Active
[19]
  Activity: Active
[20]
  Activity: Active
